Measured values as given in ChEMBL document CHEMBL4673243, “Discovery of 9-Cyclopropylethynyl-2-((S)-1-[1,4]dioxan-2-ylmethoxy)-6,7-dihydropyrimido[6,1-a]isoquinolin-4-one (GLPG1205), a Unique GPR84 Negative Allosteric Modulator Undergoing Evaluation in a Phase II Clinical Trial” (J Med Chem, 2020).
pIC50: −log10 of the molar value. In brackets after ≈: the same amount, converted by molar mass. One block for each compound: values may come before it.

Legend:
in vitro [1] = conditions: human, liver microsomes
in vitro [2] = conditions: mouse, liver microsomes
in vitro [3] = conditions: mouse, cryopreserved hepatocytes
in vitro [4] = conditions: human, cryopreserved hepatocytes
in vitro [5] = conditions: rat, liver microsomes
[6] = Plasma protein binding in mouse at 5 uM measured after 4 hrs by LC-MS/MS analysis
[7] = Plasma protein binding in human at 5 uM measured after 4 hrs by LC-MS/MS analysis
[8] = Plasma protein binding in rat at 5 uM measured after 4 hrs by LC-MS/MS analysis
[9] = target: 3',5'-cyclic-AMP phosphodiesterase 4A (Homo sapiens, UniProt P27815); assay: Inhibition of recombinant human PDE4A overexpressed in HEK293 cells assessed as reduction in cAMP hydrolysis by HTRF based immunoassay; format: cell-based; conditions: read-out: IC50
Summary of the method: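 Human PDE4A from lysate of HEK293 cells overexpressing the enzyme hydrolyses cAMP; remaining cAMP measured by HTRF competitive immunoassay (d2-labelled cAMP vs cryptate anti-cAMP antibody), signal inversely proportional to cAMP; IC50 determined.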

CYP2C19 = CYP2C19 (Homo sapiens, UniProt P33261); assay: Inhibition of CYP2C19 in human liver microsomes at 10 uM using probe substrate and in presence of co-factor measured after 20 mins by LC-MS/MS analysis relative to control; format: ADME
CYP2C9 = CYP2C9 (Homo sapiens, UniProt P11712); assay: Inhibition of CYP2C9 in human liver microsomes at 10 uM using probe substrate and in presence of co-factor measured after 20 mins by LC-MS/MS analysis relative to control; format: ADME
CYP2D6 = CYP2D6 (Homo sapiens, UniProt P10635); assay: Inhibition of CYP2D6 in human liver microsomes at 10 uM using probe substrate and in presence of co-factor measured after 20 mins by LC-MS/MS analysis relative to control; format: ADME
CYP3A4 [10] = target: T1, CYP3A4 (Homo sapiens, UniProt P08684); assay: Inhibition of CYP3A4 in human liver microsomes at 10 uM using testosterone as probe substrate and in presence of co-factor measured after 20 mins by LC-MS/MS analysis relative to control; format: ADME
CYP1A2 = target: T2, CYP1A2 (Homo sapiens, UniProt P05177); assay: Inhibition of CYP1A2 in human liver microsomes at 10 uM using probe substrate and in presence of co-factor measured after 20 mins by LC-MS/MS analysis relative to control; format: ADME
T2 sequence (P05177 whole entry): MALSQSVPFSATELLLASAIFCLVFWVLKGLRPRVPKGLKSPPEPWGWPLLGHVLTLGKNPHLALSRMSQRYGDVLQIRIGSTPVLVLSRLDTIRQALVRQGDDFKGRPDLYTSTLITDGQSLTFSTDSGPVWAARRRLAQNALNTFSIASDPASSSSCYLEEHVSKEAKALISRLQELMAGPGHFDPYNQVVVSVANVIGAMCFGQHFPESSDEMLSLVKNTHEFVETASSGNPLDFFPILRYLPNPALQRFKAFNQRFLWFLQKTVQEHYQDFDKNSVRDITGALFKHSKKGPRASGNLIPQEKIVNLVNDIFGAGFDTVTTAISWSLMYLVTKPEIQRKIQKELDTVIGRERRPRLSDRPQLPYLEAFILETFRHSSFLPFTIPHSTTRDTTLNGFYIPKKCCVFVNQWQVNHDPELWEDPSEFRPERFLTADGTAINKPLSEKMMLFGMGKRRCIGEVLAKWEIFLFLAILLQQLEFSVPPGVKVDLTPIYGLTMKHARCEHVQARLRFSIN

CYP3A4 [11] = target: T1, CYP3A4; assay: Inhibition of CYP3A4 in human liver microsomes at 10 uM using midazolam as probe substrate and in presence of co-factor measured after 20 mins by LC-MS/MS analysis relative to control; format: ADME
physchem = conditions: aqueous solution with 2% DMSO, pH 7.4

Chain of 3',5'-cyclic-AMP phosphodiesterase 4A (P27815 whole entry): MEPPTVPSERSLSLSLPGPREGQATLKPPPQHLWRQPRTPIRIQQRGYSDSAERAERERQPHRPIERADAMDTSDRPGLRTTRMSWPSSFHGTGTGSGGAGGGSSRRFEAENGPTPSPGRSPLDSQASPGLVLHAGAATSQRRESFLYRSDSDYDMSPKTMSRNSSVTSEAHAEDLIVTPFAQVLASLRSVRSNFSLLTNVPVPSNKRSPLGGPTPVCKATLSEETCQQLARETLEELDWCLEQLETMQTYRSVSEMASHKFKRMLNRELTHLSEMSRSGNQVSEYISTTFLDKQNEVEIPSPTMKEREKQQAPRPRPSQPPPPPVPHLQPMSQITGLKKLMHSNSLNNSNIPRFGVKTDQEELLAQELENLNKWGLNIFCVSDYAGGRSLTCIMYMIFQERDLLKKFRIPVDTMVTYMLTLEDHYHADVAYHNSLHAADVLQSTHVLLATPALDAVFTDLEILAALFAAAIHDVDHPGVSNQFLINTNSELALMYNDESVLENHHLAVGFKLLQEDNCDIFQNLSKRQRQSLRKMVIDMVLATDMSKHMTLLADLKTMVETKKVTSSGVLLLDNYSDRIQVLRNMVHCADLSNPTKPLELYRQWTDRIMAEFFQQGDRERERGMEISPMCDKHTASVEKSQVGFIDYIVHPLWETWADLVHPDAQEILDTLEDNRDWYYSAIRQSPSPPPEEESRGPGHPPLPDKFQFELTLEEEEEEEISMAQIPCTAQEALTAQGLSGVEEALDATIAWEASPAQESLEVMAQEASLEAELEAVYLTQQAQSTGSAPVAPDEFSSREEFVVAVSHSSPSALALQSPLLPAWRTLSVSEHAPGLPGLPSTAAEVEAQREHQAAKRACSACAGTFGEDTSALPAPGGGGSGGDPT
T1 sequence (P08684 whole entry): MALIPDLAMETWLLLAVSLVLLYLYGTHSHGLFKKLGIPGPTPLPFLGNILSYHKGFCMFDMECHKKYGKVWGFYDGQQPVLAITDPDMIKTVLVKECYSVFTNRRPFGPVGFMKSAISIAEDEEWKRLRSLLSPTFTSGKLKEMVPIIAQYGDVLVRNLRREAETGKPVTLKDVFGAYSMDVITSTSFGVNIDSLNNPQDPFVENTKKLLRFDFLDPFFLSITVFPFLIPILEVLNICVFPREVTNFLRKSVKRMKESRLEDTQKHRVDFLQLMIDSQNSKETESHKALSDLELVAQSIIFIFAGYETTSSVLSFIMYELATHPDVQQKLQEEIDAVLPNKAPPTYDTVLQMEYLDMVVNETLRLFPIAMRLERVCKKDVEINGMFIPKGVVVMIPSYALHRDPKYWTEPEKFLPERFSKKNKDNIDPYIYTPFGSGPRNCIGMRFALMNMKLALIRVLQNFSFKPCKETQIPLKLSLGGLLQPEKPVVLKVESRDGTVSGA
Chain of CYP2C19 (P33261 whole entry): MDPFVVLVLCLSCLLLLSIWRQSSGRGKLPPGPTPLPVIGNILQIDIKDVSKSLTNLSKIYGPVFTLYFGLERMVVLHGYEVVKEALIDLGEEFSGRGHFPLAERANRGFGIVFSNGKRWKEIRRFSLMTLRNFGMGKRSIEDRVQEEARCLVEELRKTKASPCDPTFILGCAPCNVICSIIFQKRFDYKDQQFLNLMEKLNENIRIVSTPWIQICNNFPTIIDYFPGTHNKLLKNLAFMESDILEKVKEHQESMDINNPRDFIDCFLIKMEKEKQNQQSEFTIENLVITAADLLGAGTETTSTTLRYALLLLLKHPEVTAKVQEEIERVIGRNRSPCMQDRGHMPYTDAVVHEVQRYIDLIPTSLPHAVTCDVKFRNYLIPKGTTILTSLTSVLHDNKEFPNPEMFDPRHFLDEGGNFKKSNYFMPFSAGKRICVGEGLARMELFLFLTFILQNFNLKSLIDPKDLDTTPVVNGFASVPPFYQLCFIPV
Chain of CYP2C9 (P11712 whole entry): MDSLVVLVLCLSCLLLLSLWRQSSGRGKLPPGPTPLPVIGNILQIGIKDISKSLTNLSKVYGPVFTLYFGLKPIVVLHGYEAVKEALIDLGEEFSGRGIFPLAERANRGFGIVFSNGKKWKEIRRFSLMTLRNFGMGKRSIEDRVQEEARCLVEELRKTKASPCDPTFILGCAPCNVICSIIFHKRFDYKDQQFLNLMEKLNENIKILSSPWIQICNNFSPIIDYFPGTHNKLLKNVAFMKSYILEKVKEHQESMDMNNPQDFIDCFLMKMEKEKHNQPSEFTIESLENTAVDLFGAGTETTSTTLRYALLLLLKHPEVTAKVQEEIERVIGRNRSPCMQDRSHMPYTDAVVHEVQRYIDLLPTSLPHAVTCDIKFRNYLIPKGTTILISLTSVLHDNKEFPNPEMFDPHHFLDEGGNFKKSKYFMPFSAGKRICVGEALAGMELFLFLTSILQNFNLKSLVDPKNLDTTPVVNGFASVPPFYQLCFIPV
Chain of CYP2D6 (P10635 whole entry): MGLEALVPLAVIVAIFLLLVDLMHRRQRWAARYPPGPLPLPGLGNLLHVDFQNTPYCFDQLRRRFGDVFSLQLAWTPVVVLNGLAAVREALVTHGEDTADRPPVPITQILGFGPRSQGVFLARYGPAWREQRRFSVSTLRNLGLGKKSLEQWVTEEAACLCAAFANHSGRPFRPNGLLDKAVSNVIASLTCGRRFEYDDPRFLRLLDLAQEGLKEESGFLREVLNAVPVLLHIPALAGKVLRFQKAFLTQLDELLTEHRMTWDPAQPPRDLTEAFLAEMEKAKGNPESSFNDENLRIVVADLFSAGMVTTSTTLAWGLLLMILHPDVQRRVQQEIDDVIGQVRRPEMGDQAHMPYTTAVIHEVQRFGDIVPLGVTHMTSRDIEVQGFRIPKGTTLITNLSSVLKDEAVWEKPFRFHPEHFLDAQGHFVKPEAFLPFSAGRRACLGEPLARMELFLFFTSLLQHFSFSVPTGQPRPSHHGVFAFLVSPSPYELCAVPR

- CLint scaled at 0.5 h, 1 µM (in vitro [1]): 33.3 mL/min/kg
- CLint scaled at 0.5 h, 1 µM (in vitro [2]): 2150 mL/min/kg
- CLint scaled at 1 µM (in vitro [3]): 647 mL/min/kg
- CLint scaled at 1 µM (in vitro [4]): 23.3 mL/min/kg
Compound: COc1ccc2c(c1)CCn1c-2cc(OCC2CCCO2)nc1=O (configuration not stated)

- CLint scaled at 0.5 h, 1 µM (in vitro [1]): < 15 mL/min/kg
- CLint scaled at 0.5 h, 1 µM (in vitro [5]): < 23.3 mL/min/kg
- CLint scaled at 0.5 h, 1 µM (in vitro [2]): 173 mL/min/kg
- fraction unbound at 4 h, 5 µM [6]: 0.389
- CLint scaled at 1 µM (in vitro [3]): 262 mL/min/kg
- fraction unbound at 4 h, 5 µM [7]: 0.223
- fraction unbound at 4 h, 5 µM [8]: 0.285
- CLint scaled at 1 µM (in vitro [4]): < 11.7 mL/min/kg
Compound: COc1ccc2c(c1)CCn1c-2cc(OCC2COCCO2)nc1=O (configuration not stated)

- pIC50 [9]: < 5.00
Compound: O=c1nc(OCc2ccccc2F)cc2n1CCc1ccccc1-2

- CLint scaled at 0.5 h, 1 µM (in vitro [2]): 487 mL/min/kg
- pIC50 [9]: < 5.00
Compound: COc1ccc2c(c1)CCn1c-2cc(OCc2ncccc2F)nc1=O

- CLint scaled at 0.5 h, 1 µM (in vitro [1]): 25 mL/min/kg
- CLint scaled at 0.5 h, 1 µM (in vitro [2]): 517 mL/min/kg
Compound: O=c1nc(OCC2COCCO2)cc2n1CCc1cc(CCc3ccccn3)ccc1-2 (configuration not stated)

- CLint scaled at 0.5 h, 1 µM (in vitro [5]): 255 mL/min/kg
- CLint scaled at 0.5 h, 1 µM (in vitro [2]): 437 mL/min/kg
Compound: CC(C)CC(O)C#Cc1ccc2c(c1)CCn1c-2cc(OCC2COCCO2)nc1=O (configuration not stated)

- inhibition at 20 min, 10 µM (CYP2C19): < 33%
- inhibition at 20 min, 10 µM (CYP2C9): < 33%
- inhibition at 20 min, 10 µM (CYP2D6): < 33%
- inhibition at 20 min, 10 µM (CYP3A4 [10]): < 33%
- pIC50 [9]: 6.26
- inhibition at 20 min, 10 µM (CYP1A2): < 33%
- inhibition at 20 min, 10 µM (CYP3A4 [11]): < 33%
Compound: COc1cc2c(cc1OC)-c1cc(NCc3ccccc3)nc(=O)n1CC2

- pIC50 [9]: < 5.00
Compound: COc1ccc2c(c1)CCn1c-2cc(OCCOc2ccccc2)nc1=O

- CLint scaled at 0.5 h, 1 µM (in vitro [2]): 670 mL/min/kg
- pIC50 [9]: 6.43
- solubility (physchem): 26 µg/mL (≈ 68 µM)
Compound: COc1cc2c(cc1OC)-c1cc(OCc3ccccc3F)nc(=O)n1CC2

- CLint scaled at 0.5 h, 1 µM (in vitro [2]): 175 mL/min/kg
- pIC50 [9]: 5.66
- solubility (physchem): 72 µg/mL (≈ 201 µM)
Compound: COc1cc2c(cc1OC)-c1cc(OCC3CCCO3)nc(=O)n1CC2 (configuration not stated)

- CLint scaled at 0.5 h, 1 µM (in vitro [2]): 1970 mL/min/kg
- pIC50 [9]: < 5.00
Compound: COc1ccc2c(c1)-c1cc(OCc3ccccc3F)nc(=O)n1CC2

- CLint scaled at 0.5 h, 1 µM (in vitro [2]): 1490 mL/min/kg
- pIC50 [9]: < 5.00
Compound: COc1ccc2c(c1)CCn1c-2cc(OCc2ccccc2F)nc1=O
